Laboratory results as given in ChEMBL document CHEMBL4808254, “Further SAR studies on natural template based neuroprotective molecules for the treatment of Alzheimer's disease” (Bioorg Med Chem, 2021).
Active and inactive are the calls of the source. The rule behind the calls is not given here.

What was measured:
[1] = Antioxidant activity assessed as DPPH radical scavenging activity at 20 uM measured after 25 mins by microplate reader based assay relative to control; format: functional
In short: (§1)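 Test compound at serial concentrations (single 20 µM for percent values) mixed 1:1 with 200 µM DPPH in methanol; 25 min at 37 °C with shaking at 300 rpm; absorbance read at 517 nm. Percent scavenging taken against DPPH control; IC50 is the concentration that removes 50% of radical. Mean ± SD of three independent experiments.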

Cholinesterase = Cholinesterase (Equus caballus, UniProt P81908); experiment: Inhibition of equine serum BChE using butyrylthiocholine iodide as substrate preincubated with enzyme for 30 mins followed by substrate addition and measured after 30 mins by Ellman's method; format: cell-free
Chain of Cholinesterase (P81908 whole entry): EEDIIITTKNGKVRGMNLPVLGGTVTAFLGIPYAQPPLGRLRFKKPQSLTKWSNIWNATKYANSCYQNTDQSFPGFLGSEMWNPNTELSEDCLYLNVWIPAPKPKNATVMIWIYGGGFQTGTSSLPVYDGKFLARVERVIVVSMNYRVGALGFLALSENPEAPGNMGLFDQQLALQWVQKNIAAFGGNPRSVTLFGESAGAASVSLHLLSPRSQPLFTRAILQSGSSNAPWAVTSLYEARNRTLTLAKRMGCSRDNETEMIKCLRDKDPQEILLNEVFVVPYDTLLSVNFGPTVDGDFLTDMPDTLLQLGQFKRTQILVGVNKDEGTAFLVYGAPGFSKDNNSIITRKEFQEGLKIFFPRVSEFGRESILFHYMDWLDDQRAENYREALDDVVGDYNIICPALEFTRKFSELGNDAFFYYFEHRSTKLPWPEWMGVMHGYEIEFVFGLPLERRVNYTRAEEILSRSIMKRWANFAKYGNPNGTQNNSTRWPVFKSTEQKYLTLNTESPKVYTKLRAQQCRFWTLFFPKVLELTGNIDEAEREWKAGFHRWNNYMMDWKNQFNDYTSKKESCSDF
In short: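 Equine BChE (0.06 U/mL) preincubated with a range of inhibitor concentrations, 37 °C, 30 min. BTCI (15 mM) then added for 30 min, followed by DTNB (1.5 mM). A415 recorded. Mean ± SD of two or three independent experiments, each in triplicate.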

Acetylcholinesterase [2] = target: T1, Acetylcholinesterase (Homo sapiens, UniProt P22303); experiment: Inhibition of AChE in human erythrocytes using acetylthiocholine iodide as substrate at 20 uM preincubated with enzyme for 30 mins followed by substrate addition and measured after 30 mins by Ellman's method relative to control; format: cell-based; conditions: Erythrocyte, time 60.0 min
T1 sequence (P22303 whole entry): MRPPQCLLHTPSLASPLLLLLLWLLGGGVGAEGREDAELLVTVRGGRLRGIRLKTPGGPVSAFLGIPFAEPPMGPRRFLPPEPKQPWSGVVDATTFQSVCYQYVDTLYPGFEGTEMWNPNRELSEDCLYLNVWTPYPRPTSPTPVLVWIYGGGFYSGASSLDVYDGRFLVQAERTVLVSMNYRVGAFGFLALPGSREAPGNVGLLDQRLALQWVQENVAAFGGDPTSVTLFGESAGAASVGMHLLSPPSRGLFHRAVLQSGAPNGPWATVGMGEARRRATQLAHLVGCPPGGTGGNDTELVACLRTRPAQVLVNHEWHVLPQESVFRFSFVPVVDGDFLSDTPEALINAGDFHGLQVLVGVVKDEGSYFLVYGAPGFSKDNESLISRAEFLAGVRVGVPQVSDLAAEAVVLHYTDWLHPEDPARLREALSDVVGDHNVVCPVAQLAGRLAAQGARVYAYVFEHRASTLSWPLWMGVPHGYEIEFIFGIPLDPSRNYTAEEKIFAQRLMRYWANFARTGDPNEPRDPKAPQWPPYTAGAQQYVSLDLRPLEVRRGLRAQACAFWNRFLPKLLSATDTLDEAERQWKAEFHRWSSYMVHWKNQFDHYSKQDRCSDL
In short: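 hAChE (0.022 U/mL) preincubated with inhibitor at 20 µM, 37 °C, 30 min. ATCI (1.5 mM) then added and incubated a further 30 min, followed by DTNB (0.15 mM). Absorbance read at 415 nm. % inhibition = [(Ac − Ai)/Ac] × 100 against an uninhibited enzyme. Mean ± SD of two or three experiments run in triplicate.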

[3] = Antioxidant activity assessed as DPPH radical scavenging activity measured after 25 mins by microplate reader based assay; format: functional; in short: as §1
Acetylcholinesterase [4] = target: T1, Acetylcholinesterase; experiment: Inhibition of AChE in human erythrocytes using acetylthiocholine iodide as substrate preincubated with enzyme for 30 mins followed by substrate addition and measured after 30 mins by Ellman's method; format: cell-based, Erythrocyte
[5] = target: Cholinesterase (Equus caballus) (UniProt P81908); experiment: Inhibition of equine serum BChE using butyrylthiocholine iodide as substrate at 20 uM preincubated with enzyme for 30 mins followed by substrate addition and measured after 30 mins by Ellman's method relative to control; format: cell-free; conditions: time 60.0 min
Chain of Cholinesterase (Equus caballus) (P81908 whole entry): as the sequence (P81908 whole entry) above
In short: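 Equine BChE (0.06 U/mL) preincubated with inhibitor at 20 µM, 37 °C, 30 min. BTCI (15 mM) then added and incubated a further 30 min, followed by DTNB (1.5 mM). Absorbance read at 415 nm. % inhibition taken relative to an enzyme-only control. Mean ± SD of two or three experiments run in triplicate.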

[6] = Permeability of the compound in PBS buffer at pH 7.4 at 500 uM incubated for 18 hrs by PAMPA-BBB assay
Acetylcholinesterase [7] = target: T1, Acetylcholinesterase; experiment: Mixed inhibition of human erythrocyte AChE using different concentration of acetylthiocholine iodide as substrate preincubated with enzyme for 30 mins by Lineweaver-Burk plot analysis; format: tissue-based
In short: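 hAChE preincubated with inhibitor at three concentrations, 37 °C, 30 min. ATCI added at 0.5, 1.0, 1.5, 2.0 and 2.5 mM, then DTNB (0.15 mM). A415 recorded. Lineweaver-Burk double-reciprocal analysis used to assign the mechanism. Duplicate runs; mean ± SD of two independent experiments.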

[8] = target: Cholinesterase (Equus caballus) (UniProt P81908); experiment: Mixed inhibition of equine serum BChE using different concentration of butyrylthiocholine iodide as substrate preincubated with enzyme for 30 mins by Lineweaver-Burk plot analysis; format: cell-free
In short: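 eqBChE preincubated with inhibitor at three concentrations, 37 °C, 30 min. BTCI added at 5, 10, 15, 20 and 25 mM, then DTNB (1.5 mM). Absorbance read at 415 nm. Double-reciprocal 1/[S] vs 1/V plots used to assign inhibition type. Duplicate runs; mean ± SD of two independent experiments.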

N2a [9] = experiment: Cytotoxicity against mouse N2a cells assessed as effect on cell viability at 0.01 to 20 uM measured after 24 hrs by MTT assay; format: cell-based; conditions: dose 0.01-20 µM
In short: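 Neuro2a cells seeded at 1 × 10^4/well and left overnight to adhere. Exposed to 0.01, 0.1, 1, 2.5, 5, 10 or 20 µM in triplicate for 24 h at 37 °C in 5% CO2. Viability then read by MTT and expressed as percent of untreated cells. Mean ± SE of three independent experiments.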

[10] = Metal chelating activity assessed as compound-Fe3+ complex formation at 600 uM measured after 24 hrs at pH 7.4 in presence Fecl3.6H2O by UV-Vis spectroscopic analysis
In short: (§2)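 600 µM compound and 600 µM FeCl3·6H2O, both in methanol, mixed in equal volume and shaken at 1000 rpm for 24 h at 25 °C, then UV-scanned. For pH 7.4, diluted DIPEA added before rescanning. Spectra recorded from 300 to 700 nm, with the d–d region at 400–700 nm. Run in duplicate.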

[11] = Metal chelating activity assessed as compound-Fe3+ complex formation at 600 uM measured after 24 hrs at pH 4.2 in presence Fecl3.6H2O by UV-Vis spectroscopic analysis; in short: as §2
N2a [12] = experiment: Neuroprotective activity against H2O2-induced neurotoxicity in mouse N2a cells assessed as increase in cell viability at 1 to 20 uM preincubated for 24 hrs followed by co-incubation with H2O2 and measured after 24 hrs by MTT assay; format: functional, cell-based; conditions: dose 1-20 µM, time 48.0 hrs
In short: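 N2a cells seeded at 1 × 10^4/well and left overnight. Pre-incubated 24 h with 1, 2.5, 5, 10 or 20 µM, then co-incubated with 600 µM H2O2 for a further 24 h. MTT added for 4 h at 37 °C and formazan extracted in 0.04 N HCl/isopropanol for 1 h. OD read at 570 nm; viability as percent of untreated control. Three independent experiments, mean ± SEM.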

Mus musculus = experiment: Reversal of scopolamine induced cognitive memory impairment in C57BL/6 mouse assessed as escape latency time at 10 mg/kg, po administered 30 mins prior to scopolamine injection daily for 14 days by Morris water maze test (reference value: 50.11 +/-5.91 secs); format: functional; conditions: time 14 day
[13] = Metal chelating activity assessed as mole fraction required to show 1:1 stoichiometry for compound-Fe3+ complex formation measured after 24 hrs in presence Fecl3.6H2O by Job's plot analysis
In short: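 Stoichiometry by molar-ratio titration of compound against FeCl3 in methanol (0–10 ratio) at room temperature with UV spectra recorded. Job's plot built from Fe(III) mole fraction against absorbance. Means of duplicate runs.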

Compound	Activity [1]	IC50 (Cholinesterase)	inhibition (Acetylcholinesterase [2])	IC50 [3]	IC50 (Acetylcholinesterase [4])	further results
COc1cc(/C=C/C(=O)N2CCN(Cc3cccc(C)c3)CC2)ccc1O	26.3%	14.7 µM	45.5%	66 µM		
COc1cccc(NC(=O)CCNC(=O)/C=C/c2ccc(O)c(OC)c2)c1	21.3%	11.3 µM			2.41 µM	
COc1cc(/C=C/C(=O)N2CCN(Cc3ccccc3C)CC2)ccc1O		15.1 µM	43.1%			
COc1cc(/C=C/C(=O)N2CCN(Cc3ccccc3C#N)CC2)ccc1O		14.9 µM	45.4%			
COc1cc(/C=C/C(=O)NCCC(=O)Nc2ccccc2)ccc1O	10.6%	16.4 µM		95.6 µM	14.8 µM	
COc1cc(/C=C/C(=O)N2CCN(Cc3cccc(C#N)c3)CC2)ccc1O		14.7 µM	42.4%			
COc1cc(/C=C/C(=O)N2CCN(Cc3ccccc3)CC2)ccc1O	38.4%			31.3 µM	13.3 µM	inhibition [5]: 45.1%
COc1cccc(N2CCN(C(=O)/C=C/c3ccc(O)c(OC)c3)CC2)c1				62 µM		
COc1cc(/C=C/C(=O)N2CCN(Cc3cccc(Cl)c3)CC2)ccc1O	23.1%	14.8 µM		61.5 µM	15.4 µM	
COc1cc(/C=C/C(=O)NCC(=O)NCCc2c[nH]c3ccccc23)ccc1O	38.5%	3.14 µM		29.1 µM	1.42 µM	
COc1cc(/C=C/C(=O)NCCC(=O)Nc2ccc(Cl)cc2)ccc1O	18.7%	7.13 µM		84.2 µM	5.32 µM	
COc1cc(/C=C/C(=O)N2CCN(Cc3ccc(C)cc3)CC2)ccc1O		14.8 µM	43.2%			
COc1cc(/C=C/C(=O)O)ccc1O [FERULATE]	33.1%		15.1%	58.3 µM		inhibition [5]: 17.1%
COc1cc(/C=C/C(=O)N2CCN(Cc3ccc(C#N)cc3)CC2)ccc1O		15.6 µM	39.4%			
COc1cc(/C=C/C(=O)N2CCN(Cc3cccc([N+](=O)[O-])c3)CC2)ccc1O		14.6 µM	38.8%			
COc1cccc(CN2CCN(C(=O)/C=C/c3ccc(O)c(OC)c3)CC2)c1					15.2 µM	inhibition [5]: 49.1%
COc1cc(/C=C/C(=O)N2CCN(Cc3ccc(Cl)cc3)CC2)ccc1O	32.4%	15.9 µM	37.3%	62.4 µM		
COc1cc(/C=C/C(=O)NCC(=O)Nc2ccc3[nH]ccc3c2)ccc1O				57.4 µM		
COc1cc(/C=C/C(=O)N2CCN(Cc3ccccc3F)CC2)ccc1O		15.9 µM	34.2%			
COc1cc(/C=C/C(=O)N2CCN(Cc3ccccc3Cl)CC2)ccc1O		15.2 µM	47%			
COc1cc(/C=C/C(=O)N2CCN(Cc3cccc(F)c3)CC2)ccc1O	40.2%	14 µM		26.6 µM	13.1 µM	Papp at 18 h, 500 µM [6]: 9.57 ×10⁻⁶ cm/s; inhibition (Acetylcholinesterase [7]): Active; inhibition [8]: Active
COc1ccc(CN2CCN(C(=O)/C=C/c3ccc(O)c(OC)c3)CC2)cc1	30.5%			46.4 µM	16.4 µM	inhibition [5]: 45.1%
COc1cc(/C=C/C(=O)N2CCN(Cc3ccc(F)cc3)CC2)ccc1O	23.1%	14.8 µM		51.9 µM	14.5 µM	
COc1cc(/C=C/C(=O)NCC(=O)NCCc2c[nH]c3ccc(Cl)cc23)ccc1O	47.3%	1.29 µM		23.6 µM	0.84 µM	
COc1ccc2[nH]cc(CCNC(=O)CNC(=O)/C=C/c3ccc(O)c(OC)c3)c2c1	51.9%	1.23 µM		20.2 µM	0.96 µM	Activity (N2a [9]): Non-Toxic; Activity [10]: Active; Activity [11]: Active; Activity (N2a [12]): Active; Papp at 18 h, 500 µM [6]: 8.51 ×10⁻⁶ cm/s; inhibition (Acetylcholinesterase [7]): Active; Time (Mus musculus): 32.28 s; Activity [13]: 50%; inhibition [8]: Active
